Paper PMC6057476 (ACS chemical biology, 2018)

Legend:
Assay type in all cases: cell-based
[1] = system: transcriptome of MCF-7 cells; test: RNA-Seq global gene expression; conditions: MCF-7, RNA-Seq; 10 nM E2 + 1 μM 4OHT or 15 μM R4K1
[2] = system: ER-regulated genes PTGES, PR, PS2, EGR3, IGFBP4 in MCF-7 cells; test: RT-qPCR of ER-regulated native genes, MCF-7; conditions: 10 nM E2, 2 hrs
How it was run: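 MCF-7 cells in charcoal-dextran-stripped 5% FBS were pretreated with test compound (15 μM, 24 h), 4-hydroxytamoxifen (1 μM, 2 h) or DMSO, then with 10 nM 17β-estradiol for 2 h. Total RNA was assayed by RT-qPCR, normalised to 36B4 and converted to fold change versus DMSO vehicle by ΔΔCt. Error bars are SD.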

[3] = system: MCF-7 cells; test: Proliferation assay; conditions: 10 nM estradiol, 24 hours
How it was run: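 MCF-7 cells in charcoal-dextran-stripped 5% FBS were given vehicle or 15 μM test compound, with or without 10 nM estradiol, starting on day 3. Cells were counted 24 h later by brightfield imaging cytometry. Fold change was taken versus vehicle control over three independent experiments, with error bars as SD.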

Row | SMILES | reversal of E2-regulated genes of cluster 2 (226 genes) [1] | reversal of E2-regulated genes of cluster 3 (87 genes) [1] | expression of five ER-regulated genes, estradiol [2] | proliferation of MCF-7 cells, estradiol [3]
1 | CC/C(=C(\c1ccc(O)cc1)c1ccc(OCCN(C)C)cc1)c1ccccc1 [4OHT, 4-hydroxytamoxifen] | reversed fully | reversed fully |  | 
2 | C[C@]12CC[C@@H]3c4ccc(O)cc4CC[C@H]3[C@@H]1CC[C@@H]2O [Estradiol, 17β-estradiol] |  |  | induced expression of each of the five genes | stimulated proliferation
